The whole screen tested about 290,000 compounds, of which about 1,300 (0.45%) were called active. Only a selection was taken, and actives are over-represented in it overall. Unmarked numbers belong to inactive results.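 The calls were made as follows: active = inhibition above the mean plus 3 SD of all compounds in the same screening run (cut at about 4.5% in these data); inactive = the rest.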
tested on: metallo-beta-lactamase IMP-1 (Pseudomonas aeruginosa); assay: inhibition of IMP-1 nitrocefin hydrolysis – biochemical, epi-absorbance readout, Pseudomonas aeruginosa enzyme, primary screen (AID 1556); details: purified IMP-1, nitrocefin hydrolysis, epi-absorbance fluorescence; at 5.6 µM; active compounds read high;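 also: 0% = IMP-1 with DMSO and 100% = DMSO wells lacking enzyme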
How it was run: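 Assay system: purified IMP-1; Quantity: IMP-1 0.2 nM before substrate addition; Medium: HEPES buffer pH 7.1 with ZnSO4 and Brij 35; Incubation: 15 min enzyme–compound preincubation, then 25 min nitrocefin reaction, 25 °C; Signal: fluorescence quenching readout, ex 480/em 530 nm; Controls: DMSO with and without IMP-1; Repeats: singlicate testing.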

SMILES	inhibition
Cc1cccc(NC(=O)Cn2c(=O)n(Cc3ccccc3)c(=O)c3c(C)c(C)sc32)c1	-3.05%
Cc1ccc(CSCC2Nc3ccc(C(=O)N4CCN(c5ccc(F)cc5)CC4)cc3NC2=O)cc1 (stereo not drawn)	-4.03%
COc1ccc(Cl)cc1S(=O)(=O)Nc1cccc(C(=O)O)c1	-2.2%
COc1cccc(NC(=O)Cn2c3ccccc3c3nc4n(c(=O)c32)CCS4)c1	-2.36%
COc1ccc(/C=C2\SC(=S)N(CCC(=O)Nc3ccccn3)C2=O)cc1OC	-4.91%
CCCc1cc(=O)oc2c(C)c(OCC(=O)NCc3ccccn3)ccc12	-4.36%
O=[N+]([O-])c1ccc(N2CCN(c3ccc(F)cc3)CC2)cn1	-0.39%
CCOC(=O)CC1C(=O)NCCN1c1nc2c(C)cccn2c(=O)c1/C=C1\SC(=S)N(C(C)CC)C1=O (stereo not drawn)	-2.03%
O=C(Nc1ccc(F)cc1)C(=O)c1cn(CC(=O)N2CCOCC2)c2ccccc12	-5.04%
COc1ccccc1CC(=O)Nc1ccc(S(=O)(=O)N2CCCC2)cc1	-1.76%
Cc1cc2occ(CC(=O)NNC(=O)c3ccccc3F)c2cc1C	7.82% (active)
COc1ccc(NC(=O)CCC(=O)Nc2nnc(C3CCCCC3)s2)cc1	-2.6%
CCOC(=O)C1=C(c2ccc(OC)cc2)C(=O)c2ccccc2C1=O	-1.49%
CC1(C)CC(=O)CC2(C1)NCC(c1ccccc1Cl)c1c2[nH]c2ccccc12 (stereo not drawn)	-5.43%
CCc1ccccc1NC(=O)CCOc1ccccc1	-1.54%
Cc1ccc(Nc2nnc(SCC(=O)c3cc4ccccc4o3)s2)cc1C	-0.86%
CC1CCN(C(=O)CCNC(=O)c2ccccc2)CC1	-1.09%
CC(=O)Nc1ccccc1Sc1ccc2c3c(cccc13)C(=O)N(c1ccc(C)cc1)C2=O	-1.41%
COCCOC(=O)c1sc(=S)n(CCOC)c1N	-0.79%
Cn1ccc(=Nc2ccc(NC(=O)c3ccc(N=c4ccn(C)c5ccc([N+](=O)[O-])cc45)cc3)cc2)cc1	14.8% (active)
COc1ccc(Br)cc1/C=N/n1c(C)nnc1C	-3.22%
COc1ccc2cc(-c3[nH]ncc3CNCCn3nc(C)cc3C)ccc2c1	-2.54%
C=CCNC(=O)COc1coc(CN2CCN(Cc3ccccc3)CC2)cc1=O	2.52%
CCC1=C/C(=C\c2ccc3c(c2)OCO3)C(=O)S1	6.67% (active)
O=C(N/N=C/c1cc(Cl)cc([N+](=O)[O-])c1O)C(O)(c1ccccc1)c1ccccc1	-3.33%
N#C/C(=C\c1cccnc1)C(=O)Nc1ccc(SC(F)F)cc1	-1.66%

SMILES	inhibition
CCOc1ccc(-n2c(SCC(=O)OC)nc3sc4c(c3c2=O)CCN(C)C4)cc1	1.15%
CCn1cc(CN2CCC(n3nccc3NC(=O)CCCc3ccccc3)CC2)c(C)n1	-2.27%
Cc1ccc(C(=O)NCC(=O)NCc2cc(=O)n(C)c(=O)n2C)cc1	-0.88%
O=C(NCCc1ccc(Cl)cc1)C1CC(=O)N(C2CCCCC2)C1 (stereo not drawn)	-3.24%
Cc1nccc(-c2ccc(-n3c(C)ccc3C)cc2)n1	-1.5%
COc1cc(OC)cc(-c2cc3nc(C4CCN(C(=O)OC(C)(C)C)CC4)cc(=O)n3[nH]2)c1	-4.79%
CCOc1cccc(NC(=O)C2CCCN(S(=O)(=O)c3ccc(OC)cc3)C2)c1 (stereo not drawn)	0.1%
CCOc1cc(NC(=O)Nc2ccccc2)c(OCC)cc1NC(=O)CC	1.47%
Cc1nn(C)cc1N1C(=O)c2cccc3c(N)ccc(c23)C1=O	22.2% (active)
Cc1ccc(C(=O)NCC(=O)OCc2nnc(-c3ccccc3)o2)cc1	-0.31%
CCN(Cc1ccccc1)C(=O)CCS(=O)(=O)c1ccc2c(c1)oc(=O)n2C	-3.48%
O=C1/C(=C/c2ccc3c(c2)OCO3)CCC/C1=C\c1ccc2c(c1)OCO2	0.49%
CCOC(CNC(=O)C1CCN(S(=O)(=O)c2ccc3nc4c(c(C(=O)O)c3c2)CC(C)CC4)CC1)OCC (stereo not drawn)	-0.25%
CC(C)OCCCNC(=O)C1CC(=O)N(C2CCCCCCC2)C1 (stereo not drawn)	-4.36%
COc1ccc(CCNC(=O)c2cnc(Cl)c(Cl)c2)cc1	-2.17%
COc1ccc(Cl)cc1NC(=O)CCS(=O)(=O)c1ccc(Br)cc1	9.04% (active)
COc1cccc(NC(=O)Cn2c3ccc(F)cc3c3nc4n(c(=O)c32)CCS4)c1	7.15% (active)
CN(C)c1nc(-c2cccnc2)nc(-c2ccc(Cl)cc2)c1C#N	-2.58%
Cc1ccnc(NC(=O)c2ccco2)n1	29.4% (active)
COc1ccc2cc(S(=O)(=O)Nc3ccccn3)ccc2c1	-3.85%
COc1ccc(C(=O)O/N=C(\N)c2ccccn2)cc1[N+](=O)[O-]	-0.21%
Cc1cc(C)nc(N2C(=O)CC(Cc3ccccc3)C2=O)n1 (stereo not drawn)	-2.26%
Cc1snc(SCc2c(F)cccc2Cl)c1C#N	-3.78%
N#Cc1c(Cl)nc(-c2cccnc2)nc1-c1ccccc1	9.55% (active)
O=C(Nc1ccc([N+](=O)[O-])cc1)C1CC12CCC2 (stereo not drawn)	-0.64%
COC(=O)c1cc(C(=O)NC(C)C2CC3CCC2C3)cc([N+](=O)[O-])c1 (stereo not drawn)	-3.23%

SMILES	inhibition
Cc1c(CN2CCC(n3nccc3NC(=O)CCc3ccccc3)CC2)cnn1C	40.5% (active)
O=C(NCc1cccc(Cl)c1)C1CCN(c2nnc(N3CCCC3=O)s2)CC1	-2.2%
O=C(NCCCn1ccnc1)C(=O)NCC1OCCN1S(=O)(=O)c1cc(F)ccc1F (stereo not drawn)	5.52% (active)
O=C(NCc1ccncc1)C(=O)NCC1OCCN1S(=O)(=O)c1ccc(Br)cc1 (stereo not drawn)	-1.07%
CCCOC1CCCN(C(=O)c2cc(COc3cncc(Cl)c3)on2)C1 (stereo not drawn)	-0.48%
O=C(NCCCN1CCCCCC1)C1CC(=O)N(C2CCCC2)C1 (stereo not drawn)	6.55% (active)
Cc1ccccc1NC(=O)Cn1cc(C(=O)C2CC2)c2ccccc21	-0.7%
CC(C)(O)C#Cc1ccc(CN2CCC(CO)(CCc3ccccc3)CC2)cc1	-0.34%
Cc1cc(OCC(=O)NCC(O)c2ccccc2)c2c(C)c(C)c(=O)oc2c1 (stereo not drawn)	-1.48%
Oc1ccc2ccc3cccc[n+]3c2c1	34.3% (active)
CNC(=S)NNC(=O)c1cccn(Cc2ccccc2)c1=O	-3.24%
CCOc1ccc(-n2c(SCC(=O)Nc3ccc(OC)cc3)nc3sc4c(c3c2=O)CCN(C)C4)cc1	7.22% (active)
Cc1cccc(OCC(=O)Nc2ccc(C(=O)O)cc2NC(=O)COc2cccc(C)c2)c1	-0.18%
Cc1cccc(NS(=O)(=O)c2cc(Cl)ccc2Cl)n1	4.66% (active)
Cc1ccc2[nH]c(=O)c(CN(C)S(=O)(=O)c3cccc4nonc34)cc2c1	0.09%
CCCN(CCC)c1nc2c(C)cccn2c(=O)c1/C=C1/SC(=S)N(Cc2ccco2)C1=O	7.59% (active)
COc1cccc(OCC(=O)NNC(=O)c2cnccn2)c1	-3%
Cc1ccc2c(CC(=O)NCc3cccs3)coc2c1	-1.74%
O=C(COC(=O)c1ccc(N2CCCC2=O)cc1)c1ccc(OC(F)F)cc1	-0.84%
CCCc1cc(=O)oc2c(C)c(OCC(=O)Nc3ccccn3)ccc12	12.4% (active)
O=C(CN1CCN(c2ccc(O)cc2)CC1)Nc1ccc(-c2ccccc2)cc1	-3.22%
COc1ccc(CNC(=O)CN(c2ccc(OC)c(Cl)c2)S(=O)(=O)c2ccc(C)cc2)cc1	-0.9%
Cc1nc2sc(C(=O)c3ccccc3)c(N)c2c2c1CCCC2	-2.49%
Cc1ccc(CN2CCC(n3nccc3NC(=O)CCCc3ccccc3)CC2)o1	-1.11%
CCCNC(=O)CSc1nc(Cc2ccccc2)nc2ccccc12	-3.79%
CN1C(=O)c2cccc3c(N)ccc(c23)C1=O	41.5% (active)

From PubChem BioAssay AID1556 (The Scripps Research Institute Molecular Screening Center, 2009)
